Reference: PMC8364871 (Clinical cancer research : an official journal of the …, 2021)
One block for each compound: values may come before it.

What was measured:
SOX11-DNA interaction = target: T1, SOX11-DNA interaction (Homo sapiens, UniProt P35716); experiment: Fluorescence anisotropy; assay type: biochemical; conditions: 20 μM of compound
T1 sequence (P35716 49-117 limits assumed): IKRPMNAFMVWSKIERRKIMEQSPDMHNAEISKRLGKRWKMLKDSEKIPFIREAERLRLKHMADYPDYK
Procedure, shortened: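 Fluorescence anisotropy read at fluorescein excitation/emission wavelengths to follow SOX11–DNA binding in the presence of test compound. Unlabeled DNA served as the competitive positive control. Read-out: percent inhibition of DNA binding.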

MCL cell lines = experiment: Activity in MCL cell lines; assay type: cell-based, human
MCL patients = conditions: cited from earlier work; for duration of response: MCL patients
[1] = system: DNA (topoisomerase I relaxation of supercoiled plasmid DNA); experiment: Topoisomerase-based DNA unwinding assay; assay type: biochemical; conditions: 20 μM
[2] = system: pBTK in JeKo-1, Z-138, Mino and JVM-2; experiment: PhosphoFlow pBTK-Y223, all four MCL cell lines; assay type: cell-based, human; conditions: 24 hours; 1 μM and 10 μM Ibrutinib (Figure 5B)
SOX11 DBD = conditions: cited from earlier work
(His)6-SOX11-DBD = target: T2, (His)6-SOX11-DBD (Homo sapiens, UniProt P35716); experiment: Surface plasmon resonance binding to immobilized SOX11-DBD; conditions: 25 °C
T2 sequence (P35716 49-117 limits assumed): T1 sequence (P35716 49-117 limits assumed)

- inhibition of DNA binding (SOX11-DNA interaction): > 50%
SMILES: Cc1cc2nc3c(=O)[nH]c(=O)nc-3n(C[C@H](O)[C@H](O)[C@H](O)COP(=O)(O)OP(=O)(O)OC[C@H]3O[C@@H](n4cnc5c(N)ncnc54)[C@H](O)[C@@H]3O)c2cc1C [Flavitan]
- activity in MCL cell lines (MCL cell lines): inactivity in MCL cell lines

SMILES: C=CC(=O)N1CCC[C@@H](n2nc(-c3ccc(Oc4ccccc4)cc3)c3c(N)ncnc32)C1 [Ibrutinib]
- duration of response (MCL patients): 17.5 months
- overall response rate (MCL patients; relapsed MCL patients): 60%
- direct DNA binding / interference with DNA unwinding activity of topoisomerase I [1]: do not directly bind DNA
- pBTK level in all four cell lines [2]: reduced pBTK level in all four cell lines

- binding affinity to SOX11-DBD (SPR) ((His)6-SOX11-DBD): displayed expected affinities
SMILES: O=C(O)c1c(O)cccc1CCc1ccc2ccccc2c1 [Sm4]
- concentration inhibiting SOX11 DBD (SOX11 DBD): sub-millimolar concentrations

SMILES: CC1(C)CCC(CN2CCN(c3ccc(C(=O)NS(=O)(=O)c4ccc(NCC5CCOCC5)c([N+](=O)[O-])c4)c(Oc4cnc5[nH]ccc5c4)c3)CC2)=C(c2ccc(Cl)cc2)C1 [Venetoclax]
- duration of response (MCL patients): 14 months
